Laboratory results taken from ChEMBL document CHEMBL1134509, “Transformation of a kappa-opioid receptor antagonist to a kappa-agonist by transfer of a guanidinium group from the 5'- to 6'-position of naltrindole” (J Med Chem, 2001).
pKi: −log10 of the molar value.

Legend:
[1] = target: Kappa-type opioid receptor (Cavia porcellus) (UniProt P41144); test: Opioid antagonist potency, determined in the guinea pig ileum (GPI) preparation, by employing EK (kappa-opioid) as agonist, expressed as IC50 ratio; type: functional, tissue-based
Summary of the method: (§1)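 Electrically stimulated guinea pig ileal longitudinal muscle. Antagonist at 100 nM unless noted (some at 20 nM) was preincubated 15 min, then concentration-response curves to κ agonist ethylketazocine or µ agonist morphine were run with and without antagonist in the same tissue. IC50 ratio taken from the curves; Ke = [antagonist]/(IC50 ratio − 1). Mean ± SEM, n in parentheses.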

[2] = target: Kappa-type opioid receptor (Cavia porcellus) (UniProt P41144); test: Opioid antagonist potency towards opioid receptor kappa 1 determined in guinea pig ileum preparation; type: functional, tissue-based; summary of the method: as §1
[3] = target: T1, Kappa-type opioid receptor (Rattus norvegicus, UniProt P34975); test: Binding affinity towards rat opioid receptor kappa 1 was determined using [3H]diprenorphine radioligand
Summary of the method: (§2)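 Run in 25 mM HEPES pH 7.4 for 90 min at room temperature, filtered and scintillation counted. Nonspecific binding defined with 10 µM naltrexone. Ki from IC50 by Cheng-Prusoff, mean ± SE of three experiments in duplicate.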

[4] = target: Delta-type opioid receptor (Mus musculus) (UniProt P32300); test: Opioid antagonist potency, determined in mouse vas deferens (MVD) preparation, using DADLE (delta-opioid) as agonist (Ke=antagonist/IC50 ratio -1); type: functional
Summary of the method: (§3)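 Electrically stimulated mouse vas deferens. Antagonist, normally 100 nM, preincubated 15 min before concentration-response curves to δ agonist DADLE, obtained with and without antagonist in the same preparation. IC50 ratio from the curves; Ke = [antagonist]/(IC50 ratio − 1), not computed when ratio <1. Mean ± SEM.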

[5] = target: Delta-type opioid receptor (Mus musculus) (UniProt P32300); test: Opioid antagonist potency, determined in mouse vas deferens (MVD) preparation, using DADLE (delta-opioid) as agonist, expressed as IC50 ratio; type: functional; summary of the method: as §3
[6] = target: Mu-type opioid receptor (Rattus norvegicus, UniProt P33535); test: Binding affinity towards rat mu-opioid receptor was determined using [3H]diprenorphine as radioligand; summary of the method: as §2
[7] = target: Delta-type opioid receptor (Mus musculus, UniProt P32300); test: Binding affinity towards mouse delta-opioid receptor was determined using [3H]diprenorphine as radioligand; summary of the method: as §2
[8] = target: Mu-type opioid receptor (Cavia porcellus) (UniProt P97266); test: Opioid antagonist potency, determined in guinea pig ileum (GPI) preparation, using morphine (mu-opioid) as agonist, expressed as IC50 ratio; type: functional, tissue-based
Summary of the method: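 Morphine concentration-response curves in electrically stimulated guinea pig ileal longitudinal muscle, run with and without antagonist (100 nM unless noted, 15 min preincubation) in the same preparation. Result expressed as the IC50 ratio of agonist with versus without antagonist.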

[9] = target: Kappa-type opioid receptor (Rattus norvegicus, UniProt P34975, E297A); test: Effect on binding to kappa(Glu297Ala) opioid receptor, using [3H]diprenorphine in transiently expressed […] HEK293 cells; type: cell-based
Summary of the method: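 Rat κ receptor carrying the Glu297Ala mutation, subcloned in pcDNA3, was transiently expressed in HEK-293 cells by calcium phosphate transfection. Ki was derived by Cheng-Prusoff.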

[10] = target: T1, Kappa-type opioid receptor; test: Effect on binding to wild-type opioid receptor kappa 1 using [3H]diprenorphine in transiently expressed […] HEK293 cells; type: cell-based; summary of the method: as §2
[11] = target: Mu-type opioid receptor (Cavia porcellus) (UniProt P97266); test: Opioid antagonist potency, determined in guinea pig ileum (GPI) preparation, using morphine (mu-opioid) as agonist (Ke=antagonist/IC50 ratio -1); type: functional, tissue-based; summary of the method: as §1
[12] = target: Kappa-type opioid receptor (Cavia porcellus) (UniProt P41144); conditions: Ileum, 20 nM
[13] = target: Mu-type opioid receptor (Cavia porcellus) (UniProt P97266); conditions: Ileum, 20 nM

Kappa-type opioid receptor (Cavia porcellus), sequence (P41144 whole entry): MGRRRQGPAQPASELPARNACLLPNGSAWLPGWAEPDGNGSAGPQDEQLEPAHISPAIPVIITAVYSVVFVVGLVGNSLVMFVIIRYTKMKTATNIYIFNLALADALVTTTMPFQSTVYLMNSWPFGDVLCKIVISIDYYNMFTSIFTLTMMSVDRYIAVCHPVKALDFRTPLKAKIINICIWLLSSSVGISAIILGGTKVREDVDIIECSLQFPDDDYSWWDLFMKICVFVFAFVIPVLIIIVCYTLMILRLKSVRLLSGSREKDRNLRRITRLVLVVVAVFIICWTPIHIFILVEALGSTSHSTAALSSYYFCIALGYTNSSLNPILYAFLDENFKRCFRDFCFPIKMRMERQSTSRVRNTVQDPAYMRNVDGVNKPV
T1 sequence (P34975 whole entry): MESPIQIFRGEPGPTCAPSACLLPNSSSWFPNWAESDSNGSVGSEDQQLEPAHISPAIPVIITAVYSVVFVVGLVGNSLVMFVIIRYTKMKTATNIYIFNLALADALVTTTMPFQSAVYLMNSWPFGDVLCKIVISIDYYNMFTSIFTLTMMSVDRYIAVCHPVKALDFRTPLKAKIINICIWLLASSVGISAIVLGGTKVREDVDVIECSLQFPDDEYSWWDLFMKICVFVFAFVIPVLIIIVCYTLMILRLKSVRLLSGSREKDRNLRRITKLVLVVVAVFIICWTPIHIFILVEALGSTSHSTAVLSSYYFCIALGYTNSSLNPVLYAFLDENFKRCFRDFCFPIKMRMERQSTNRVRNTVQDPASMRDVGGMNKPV
Mu-type opioid receptor (Cavia porcellus), sequence (P97266 whole entry): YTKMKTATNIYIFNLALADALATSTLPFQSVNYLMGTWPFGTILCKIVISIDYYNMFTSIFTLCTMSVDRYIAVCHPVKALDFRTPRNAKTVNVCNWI
Delta-type opioid receptor (Mus musculus), sequence (P32300 whole entry): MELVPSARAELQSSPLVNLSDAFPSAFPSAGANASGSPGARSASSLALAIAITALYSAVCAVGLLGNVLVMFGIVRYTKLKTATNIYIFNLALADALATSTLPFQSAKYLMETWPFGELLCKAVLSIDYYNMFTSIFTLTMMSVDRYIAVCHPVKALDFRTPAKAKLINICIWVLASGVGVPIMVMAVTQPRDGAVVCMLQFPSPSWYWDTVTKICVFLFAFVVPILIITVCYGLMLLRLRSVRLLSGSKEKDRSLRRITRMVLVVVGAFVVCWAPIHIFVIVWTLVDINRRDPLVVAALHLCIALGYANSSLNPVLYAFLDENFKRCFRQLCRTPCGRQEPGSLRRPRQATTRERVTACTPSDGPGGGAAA
Kappa-type opioid receptor (Rattus norvegicus, UniProt P34975, E297A), sequence (P34975 whole entry E297A): as the sequence (P34975 whole entry) above, with E297A counted along it
Mu-type opioid receptor, sequence (P33535 whole entry): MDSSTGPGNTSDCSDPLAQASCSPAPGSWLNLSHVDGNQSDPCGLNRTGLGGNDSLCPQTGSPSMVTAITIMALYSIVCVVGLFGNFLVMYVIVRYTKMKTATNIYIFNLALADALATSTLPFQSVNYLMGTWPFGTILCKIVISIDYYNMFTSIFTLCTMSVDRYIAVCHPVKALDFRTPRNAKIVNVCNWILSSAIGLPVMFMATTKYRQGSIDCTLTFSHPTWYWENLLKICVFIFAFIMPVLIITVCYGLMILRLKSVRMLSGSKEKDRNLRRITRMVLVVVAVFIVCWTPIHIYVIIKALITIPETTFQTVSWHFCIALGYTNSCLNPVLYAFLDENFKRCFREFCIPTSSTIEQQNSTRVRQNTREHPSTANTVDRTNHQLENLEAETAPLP
Delta-type opioid receptor, sequence (P32300 whole entry): as the sequence (P32300 whole entry) above

Structure (SMILES): N=C(N)Nc1cccc2[nH]c3c(c12)C[C@@]1(O)[C@H]2Cc4ccc(O)c5c4[C@@]1(CCN2CC1CC1)[C@H]3O5
- IC50 ratio [1]: 2.3
- Ke [2]: 80 nM
- pKi [3]: < 6.00
- Ke [4]: 263 nM
- IC50 ratio [5]: 1.4
- pKi [6]: < 6.00
- pKi [7]: < 6.00
- IC50 ratio [8]: 0.34

Structure (SMILES): N=C(N)Nc1cccc2c3c([nH]c12)[C@@H]1Oc2c(O)ccc4c2[C@@]12CCN(CC1CC1)[C@H](C4)[C@]2(O)C3
- IC50 ratio [1]: 2
- Ke [2]: 100 nM
- Ke [4]: 0.96 nM
- IC50 ratio [5]: 105
- pKi [9]: 7.33
- pKi [10]: 7.49
- IC50 ratio [8]: 1.4
- Ke [11]: 238 nM

Structure (SMILES): Oc1ccc2c3c1O[C@H]1c4[nH]c5c(c4C[C@@]4(O)[C@@H](C2)N(CC2CC2)CC[C@]314)C[C@@]1(O)[C@H]2Cc3ccc(O)c4c3[C@@]1(CCN2CC1CC1)[C@H]5O4
- IC50 ratio [5]: 10.4
- IC50 ratio [12]: 49.8
- IC50 ratio [13]: 2.6

Structure (SMILES): N=C(N)Nc1ccc2c3c([nH]c2c1)[C@@H]1Oc2c(O)ccc4c2[C@@]12CCN(CC1CC1)[C@H](C4)[C@]2(O)C3
- IC50 ratio [5]: 0.2
- pKi [9]: 7.91
- pKi [10]: 8.95

Structure (SMILES): N=C(N)Nc1ccc2[nH]c3c(c2c1)C[C@@]1(O)[C@H]2Cc4ccc(O)c5c4[C@@]1(CCN2CC1CC1)[C@H]3O5 [GUANIDINONALTRINDOLE]
- Ke [2]: 0.16 nM
- pKi [10]: 9.68
- IC50 ratio [12]: 139
